Experimental findings from ChEMBL document CHEMBL4402567, “Structure-Activity Relationship Studies on Diversified Salicylamide Derivatives as Potent Inhibitors of Human Adenovirus Infection” (J Med Chem, 2020) are described below.

Active and inactive are the calls of the source. The calls are words filed in the database; no cut-off is given here.

Broadly, the inhibition is the relative decrease from the control value, in per cent. Usually IC50 stands for the concentration needed to halve the response being measured. One may read the CC50 as the concentration that lowers cell viability or growth by half.

The subject of data set [1] is Human adenovirus 5. The data set is described as follows: Antiviral activity against Human adenovirus 5 infected in 293beta5 cells assessed as inhibition of plaque formation at 10 uM incubated for 7 days by GFP reporter gene assay relative to control. Format: functional. The conditions noted are these: Human mastadenovirus C, 293beta5, 168 h. The procedure, abridged: (§1)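 HAdV5-GFP plaque assay in 293β5 cells at low MOI. Inhibition is expressed as percent of the infected control, with single-dose screening at 10 μM. Compounds giving >90% inhibition went on to IC50 determination. Values are means ± SD of triplicate samples from three independent experiments.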
(In general: A reporter such as luciferase makes a cellular process visible.)

Data set [2] concerns Human adenovirus 5. The data set is described as follows: Antiviral activity against Human adenovirus 5 infected in 293beta5 cells assessed as inhibition of plaque formation incubated for 7 days by GFP reporter gene assay. Format: functional, organism-based. As to conditions: Human mastadenovirus C, 293beta5, 168 h. In a few lines:
as §1

Data set [3] deals with Human adenovirus 5. The data set is described as follows: Antiviral activity against Human adenovirus 5 infected in human A549 cells assessed as inhibition of viral entry at 50 uM after 48 hrs by GFP reporter gene based assay relative to control. Format: functional. The conditions noted are these: Human mastadenovirus C, A549, 48 h. The procedure, abridged:
(§2)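 Entry assay in A549 epithelial cells infected with HAdV5-GFP at high MOI, with compound present throughout and 48 h incubation. GFP expression is the read-out.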

In data set [4] the test system is Human adenovirus 5. As to the kind of experiment: Antiviral activity against Human adenovirus 5 infected in human A549 cells assessed as inhibition of viral entry after 48 hrs by GFP reporter gene based assay. The class given is functional, organism-based. As to conditions: Human mastadenovirus C, A549, 48 h. The procedure, abridged:
as §2

For data set [5], the system named is Human adenovirus 5. The data set is described as follows: Antiviral activity against Human adenovirus 5 infected in human A549 cells assessed as fold reduction in virus yield at 10 uM after 48 hrs endpoint dilution method relative to control. Format: functional.
The subject of data set [6] is Human adenovirus 5. As to the kind of experiment: Antiviral activity against Human adenovirus 5 infected in 293beta5 cells assessed as inhibition of viral infection at 10 uM measured after 5 to 10 mins post infection by GFP reporter gene assay relative to control. Format: functional. Details: scale not given: the % may be the effect or the level left.
In data set [7] the test system is Human adenovirus 5. As to the kind of experiment: Antiviral activity against Human adenovirus 5 infected in human A549 cells asssessed as inhibition of viral entry by measuring nuclear-associated viral genome level at 10 uM after 45 mins by RT-PCR analysis (reference value: 100.24 +/- 2.77%). The class given is functional. Details: scale not given: the % may be the effect or the level left. The procedure, abridged:
(§3)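 Nuclear HAdV genome levels in treated cells were quantified at 45 min post-infection and compared with DMSO-treated cells. […] Bars are means ± SD of triplicate samples.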

Data set [8] deals with Human adenovirus 5. The data set is described as follows: Antiviral activity against Human adenovirus 5 infected in human A549 cells assessed as inhibition of viral DNA replication by measuring number of viral DNA copies at 10 uM after 24 hrs by RT-qPCR analysis (reference value: 100 +/- 1.55%). Set-up: scale not given: the % may be the effect or the level left. Format: functional. For orientation: Real-time PCR tracks product formation cycle by cycle.

Data set [9] can be described thus: Cytotoxicity against human A549 cells assessed as reduction in cell viability after 48 hrs by alamar blue assay. Format: cell-based. For orientation: The colour change of resazurin is a common sign of viable cells or microbes.
Data set [10] is described as follows: Selectivity index, ratio of CC50 for cytotoxicity against human A549 cells to IC50 for antiviral activity against Human adenovirus 5 infected in 293beta5 cells assessed as inhibition of plaque formation after 7 days. The class given is toxicity, cell-based. As to conditions: read-out: Ratio CC50/IC50.
The subject of data set [11] is Human adenovirus 5. The data set is described as follows: Antiviral activity against Human adenovirus 5 infected in human A549 cells assessed as fold reduction in virus yield at 20 uM after 48 hrs endpoint dilution method relative to control. The class given is functional.
Data set [12] deals with Human adenovirus 5. The data set is described as follows: Antiviral activity against Human adenovirus 5 infected in 293beta5 cells assessed as reduction in inhibition of viral replication at 10 uM preincubated for 60 mins followed by viral infection by GFP reporter gene assay. The class given is functional, organism-based.
Data set [13] deals with Human adenovirus 5. The data set is described as follows: Antiviral activity against Human adenovirus 5 infected in 293beta5 cells assessed as inhibition of viral replication at 10 uM after 20 mins post infection by GFP reporter gene assay relative to control. Format: functional. As to conditions: Human mastadenovirus C, 293beta5, 20 min.
The subject of data set [14] is Human adenovirus 5. The data set is described as follows: Antiviral activity against Human adenovirus 5 infected in human A549 cells asssessed as inhibition of viral entry by measuring nuclear-associated viral genome level at 20 uM after 45 mins by RT-PCR analysis (reference value: 100.24 +/- 2.77%). Set-up: scale not given: the % may be the effect or the level left. Format: functional. In a few lines:
as §3

For data set [15], the system named is Human adenovirus 5. As to the kind of experiment: Antiviral activity against Human adenovirus 5 infected in human A549 cells assessed as inhibition of viral DNA replication by measuring number of viral DNA copies at 20 uM after 24 hrs by RT-qPCR analysis (reference value: 100 +/- 1.55%). Format: functional. Details: scale not given: the % may be the effect or the level left.

`O=C(Nc1ccc(C(F)(F)F)cc1Cl)c1cc(Cl)ccc1O`: the inhibition at 10 µM with Human adenovirus 5 [1] worked out at 100%. For the same compound, the IC50 in the data set with Human adenovirus 5 [2] stood at 0.08 µM; with Human adenovirus 5 [4], 1.67 µM. The inhibition at 50 µM in the data set on Human adenovirus 5 [3] was determined as 100%. Further, in the data set on Human adenovirus 5 [5], the “fold change (FC)” value is listed as 175. Besides, the Activity with Human adenovirus 5 [6] is reported as 20%; with Human adenovirus 5 [7], 46.53%; in the data set with Human adenovirus 5 [8], 27.03%.

As to `O=C(N[C@H](Cc1ccccc1)C(=O)Nc1ccc([N+](=O)[O-])cc1Cl)c1cc(Cl)ccc1O`, the values for the inhibition at 10 µM with Human adenovirus 5 [1] and with Human adenovirus 5 [13] were 100% and 50%, respectively. Further, the half-inhibitory concentration (IC50) in the data set on Human adenovirus 5 [2] turned out to be 0.3 µM; in the data set with Human adenovirus 5 [4], 9.7 µM. Also, the CC50 at 48 h in data set [9] was 77.9 µM. Moreover, the selectivity ratio at 168 h in data set [10] is 260. In addition, the “fold change (FC)” value in the data set with Human adenovirus 5 [11] was found to be 528. Moreover, the result with Human adenovirus 5 [12] was Active. Besides, the results for the Activity with Human adenovirus 5 [14] and in the data set with Human adenovirus 5 [15] were 32.21% and 25.78%, respectively.
